# Experimental data: PubChem BioAssay
# Active and inactive are the calls of the source.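 How the source made its calls, unless noted: active means visually confirmed hit in the image check and inhibition above 20%; inconclusive means visually confirmed hit but inhibition not above 20%; inactive means no visual hit in the image check.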
# Assays:
# [1] = inhibitors of TNFa-induced NFkB p65 translocation, primary screen, imaging, HUVEC, MLSMR starter and 10KST1 sets (AID 438;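 active means inhibition above 20% together with a positive visual image hit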;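 further: compound added about 3h40 before a 20 min TNFalpha stimulation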;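 on inhibition: signal is the nuclear over cytoplasmic p65 intensity ratio per well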); settings: HUVEC TNFa-induced p65 nuclear translocation; cell count: measured here: nuclei count (cytotoxicity indicator), at 2.08 µM; inhibition: at 2 µM, stronger effect = higher value, 0% TNFa-plus-vehicle, 100% no-TNFa wells
# [2] = inhibitors of mutant huntingtin aggregation, primary screen, imaging, exon1htt(103Q)mCFP cells, high-content imaging (AID 483;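 active means visual image review flags a hit and inhibition of aggregation exceeds 20%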;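 further: compound exposure lasted 3 days before fixation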;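 on nuclei count: percent of the per-plate median nuclei count of sample wells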); settings: exon1htt(103Q)mCFP cell line, aggregate imaging, at 2 µM; inhibition of aggregation: stronger effect = higher value; nuclei count: measured here: cell count, toxicity
# [3] = inhibitors of E-selectin induction by TNFa, primary screen, imaging, HUVEC, immunofluorescence, MLSMR starter and 10KST1 sets (AID 487); settings: HUVEC TNFalpha-induced E-selectin immunofluorescence imaging, at 2 µM; inhibition: stronger effect = higher value; nuclei count: measured here: cell number, toxicity;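 on inhibition: signal is fraction of cell area covered by stained E-selectin grains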;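 on nuclei count: 100% = median nuclei count of all wells on the same plate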
# [4] = molecular target: Voltage-gated potassium channel subunit beta-2 (Rattus norvegicus) (UniProt P62483); assay: KvBeta enzyme negative modulators, primary screen, biochemical, NADPH fluorescence (AID 622;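 active means fluorescence slope higher than the sample average by over 3 SD, cut at about -0.22 in these data, passing the limit was not always enough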;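 further: slope of raw intensity against log time taken from 70 to 1610 s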); settings: recombinant KvBeta, 4-cyanobenzaldehyde reduction, at 10 µM, stronger effect = higher value
# Sequence of Voltage-gated potassium channel subunit beta-2 (Rattus norvegicus) (P62483 whole entry, looked up): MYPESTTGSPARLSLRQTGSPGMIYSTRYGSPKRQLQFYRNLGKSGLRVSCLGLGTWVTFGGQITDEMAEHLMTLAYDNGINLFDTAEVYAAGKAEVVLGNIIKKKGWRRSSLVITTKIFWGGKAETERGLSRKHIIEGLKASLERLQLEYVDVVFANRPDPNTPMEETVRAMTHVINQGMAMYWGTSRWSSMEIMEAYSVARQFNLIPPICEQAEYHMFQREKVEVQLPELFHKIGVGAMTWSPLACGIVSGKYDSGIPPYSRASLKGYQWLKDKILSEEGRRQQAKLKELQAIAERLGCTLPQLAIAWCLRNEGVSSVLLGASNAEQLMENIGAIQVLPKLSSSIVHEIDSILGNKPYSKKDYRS
# [5] = molecular target: Voltage-gated potassium channel subunit beta-2 (Rattus norvegicus) (UniProt P62483); assay: KvBeta positive modulators, primary screen, biochemical, NADPH fluorescence (AID 623;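 active means NADPH fluorescence slope more negative than the mean of all samples by about 3 SD, 99.7% confidence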;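 further: fluorescence intensity change per second fitted from 20 to 320 s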); settings: Recombinant KvBeta, NADPH fluorescence decrease slope, 10 min; at 10 µM; stronger effect = lower value
# [6] = molecular target: Muscarinic acetylcholine receptor M4 (Homo sapiens) (UniProt P08173); assay: compounds altering M4/GIRK thallium flux, either direction, primary screen, M4 allosteric agonist project, cell-based, HEK293 M4/GIRK, BTC-AM (AID 625;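 active means fluorescence slope after compound addition differing from the mean of all tested samples at 99.7% confidence, mostly higher but some lower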;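 further: thallium influx through GIRK channels coupled to M4 in HEK293 cells with BTC-AM dye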); settings: at 10 µM, actives lie on both sides
# Sequence of Muscarinic acetylcholine receptor M4 (Homo sapiens) (P08173 whole entry, looked up): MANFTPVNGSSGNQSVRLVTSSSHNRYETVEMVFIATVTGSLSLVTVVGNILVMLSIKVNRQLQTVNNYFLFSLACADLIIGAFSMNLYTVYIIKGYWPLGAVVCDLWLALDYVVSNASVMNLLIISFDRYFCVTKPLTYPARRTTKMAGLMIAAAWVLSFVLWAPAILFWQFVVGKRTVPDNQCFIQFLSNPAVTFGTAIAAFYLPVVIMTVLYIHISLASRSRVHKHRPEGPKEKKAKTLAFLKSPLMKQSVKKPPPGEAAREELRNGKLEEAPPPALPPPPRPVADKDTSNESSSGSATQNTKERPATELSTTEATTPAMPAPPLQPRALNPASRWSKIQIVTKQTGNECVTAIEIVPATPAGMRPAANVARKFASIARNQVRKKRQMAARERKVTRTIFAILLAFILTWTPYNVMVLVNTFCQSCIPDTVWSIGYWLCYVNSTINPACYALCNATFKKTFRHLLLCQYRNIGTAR
# In short: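 assay system = HEK293 cells with M4 receptor and GIRK channels | medium = pH 7.3 thallium assay buffer | doses = 10 µM final, single point | timing = cells overnight at 37 °C, BTC-AM loading 1 h, reads 2 min total | signal = BTC-AM fluorescence, 1 Hz kinetic reads | read-out = post-addition slope, 15–24 s, of baseline-normalized fluorescence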
# [7] = inhibitors of Sendai virus-induced IRF3 signaling, primary screen, TLR/RLR signaling modifier project, cell-based, Sendai virus stimulus, luciferase, 10K MLSCN set (AID 602276;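 active means inhibition at or above 50% at 10 µM; inactive means inhibition below 50%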;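 further: firefly luciferase from ISG56 promoter only with Renilla not read in this screen; 0% = Sendai virus plus DMSO and 100% = medium plus DMSO without virus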); settings: HEK293 RL24 IRF3 luciferase reporter, at 10 µM, stronger effect = higher value
# [8] = inhibitors of poly I:C-induced TLR3 signaling, primary screen, cell-based, poly I:C stimulus, luciferase, 10K MLSCN set (AID 602277;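 active means inhibition of the reporter signal at or above 50%; inactive means inhibition below 50%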); settings: HEK293-TLR3 RL24 IRF3 luciferase reporter, at 10 µM, stronger effect = higher value
SMILES,cell count [1],inhibition [1],inhibition of aggregation [2],nuclei count [2],inhibition [3],nuclei count [3],fluorescence slope [4],NADPH fluorescence slope [5],fluorescence slope [6],inhibition [7],inhibition [8]
CN1C(=O)C2(NCCc3c2[nH]c2ccccc32)c2ccccc21 (centres undefined),583,0.7% (inactive),-4.1% (inactive),99.3%,-4.8% (inactive),90.7%,-0.482 (inactive),-0.000314 (inactive),0.00214 (inactive),20% (inactive),34.7% (inactive)
Nc1nc(-c2ccc(Cl)cc2)cc(C(F)(F)F)n1,439,2.1% (inactive),4.9% (inactive),103%,-16.4% (inactive),109%,-0.582 (inactive),-1.9e-07 (inactive),0.00927 (inactive),1.69% (inactive),-12.7% (inactive)
COc1ccc(CNc2nc3nc(C)cc(C)n3n2)cc1OC,646,-15.5% (inactive),39.5% (active),107%,-5.7% (inactive),115%,-0.422 (inactive),-0.000434 (inactive),0.00355 (inactive),13.3% (inactive),12.9% (inactive)
Cc1ccccc1-c1nc(CN2CCC(C(=O)NCCCN3CCOCC3)CC2)c(C)o1,598,-5.3% (inactive),-16.7% (inactive),89.8%,-67.2% (inactive),102%,-0.496 (inactive),6.2e-05 (inactive),0.00497 (inactive),-3.78% (inactive),22.4% (inactive)
CC1CCN(C(=S)c2ccccc2O)CC1,713,-2.9% (inactive),7.3% (inactive),98.7%,-144% (inactive),121%,-0.536 (inactive),-5.2e-05 (inactive),0.0045 (inactive),24.9% (inactive),34.5% (inactive)
COc1cc(NC(=O)c2cc(OC)c(OC)c(OC)c2)c(OC)cc1NC(=O)CN1CCCCC1,700,-11.1% (inactive),12.2% (inactive),115%,-14.6% (inactive),115%,-0.309 (inactive),-3.3e-05 (inactive),0.00436 (inactive),3.03% (inactive),-8.31% (inactive)
COCCCNC(=O)CC(NS(=O)(=O)c1ccc(Cl)cc1)c1ccco1 (centres undefined),402,0.3% (inactive),-20.4% (inactive),112%,-62.8% (inactive),121%,-0.541 (inactive),-4.5e-05 (inactive),0.00644 (inactive),11.7% (inactive),20.4% (inactive)
Cc1ccc(-c2cc(C(F)F)nc(NCc3cccnc3)n2)cc1,590,-26.5% (inactive),-44.3% (inactive),81.9%,-97.8% (inactive),118%,-0.467 (inactive),-1.4e-06 (inactive),0.00586 (inactive),7% (inactive),-13.6% (inactive)
Cc1ccnc(NS(=O)(=O)c2ccc(N=CC3=C(O)CC(C)(C)CC3=O)cc2)n1,395,2.5% (inactive),-9% (inactive),79.4%,7.7% (inactive),110%,-0.474 (inactive),9.9e-06 (inactive),0.00511 (inactive),7.45% (inactive),1.62% (inactive)
Cn1cnnc1SCC(=O)NCc1cccc(C(F)(F)F)c1,352,1.1% (inactive),0.1% (inactive),116%,-95.6% (inactive),118%,-0.532 (inactive),3.5e-05 (inactive),0.00701 (inactive),4.51% (inactive),3.97% (inactive)
CS(=O)(=O)N1CCN(CC2CC3C=CC2C3)CC1 (centres undefined),367,-3% (inactive),-5.6% (inactive),94.8%,-18.9% (inactive),123%,-0.199 (inactive),-2e-05 (inactive),0.00684 (inactive),14.1% (inactive),25.1% (inactive)
Cn1cnnc1Sc1nc2c(c(=O)n(C)c(=O)n2C)n1C,613,-33.7% (inactive),11.6% (inactive),90.4%,-50.7% (inactive),100%,-0.547 (inactive),2.3e-05 (inactive),0.00524 (inactive),-1.17% (inactive),9.62% (inactive)
Cn1cc(CC(=O)Nc2cccc(C#N)c2)c2ccccc21,414,-0.7% (inactive),23.9% (inactive),83.5%,13.7% (inactive),97.2%,-0.47 (inactive),-1.8e-05 (inactive),0.00535 (inactive),3.88% (inactive),-0.551% (inactive)
O=C(CSc1nnnn1-c1ccccc1)Nc1nsc(-c2ccc(Cl)cc2)n1,449,-4.1% (inactive),17.3% (inactive),95.1%,59.2% (inactive),130%,-0.561 (inactive),-3.3e-05 (inactive),0.00729 (inactive),15.4% (inactive),15.1% (inactive)
